In publication PMC4608532 (ChemistryOpen, 2015):

Test system: HUVEC
Experiment: In vitro morphogenesis assay on HUVEC plated on Matrigel, VEGF-stimulated
Assay type: cell-based, Human
Conditions: 5 h incubation
Outline: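 HUVEC (passages 2–10) were maintained at 37 °C, 5% CO2 in medium with 2% FBS and growth factors. 2.5×10^4 cells were seeded on pre-polymerized Matrigel and incubated for 5 h at 37 °C with or without test compound, under VEGF 10 ng mL−1 stimulation. Networks were imaged by phase contrast and scored as total branch length in pixels, with open ramifications counted as branches. Data were normalized to VEGF alone and given as mean±S.D. of 4–10 experiments, with a two-tailed paired Student's t test.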

| Substance | effect on new capillary network formation induced by VEGF165 (in words) (VEGF165 10 ng mL−1) | VEGF-induced morphogenesis, % of VEGF alone (1 μM, VEGF 10 ng mL−1, length of branches, p>0.05) |
| --- | --- | --- |
| cyclo[DKP-RGD] [Compound 1] | markedly decreased | – |
| Ac-KQMYLELGYATIKWL-NH2 [Compound 14, Ac-Lys-Gln-Met-Tyr-Leu-Glu-Leu-Gly-Tyr-Ala-Thr-Ile-Lys-Trp-Leu-amide] | – | 82 %±21% |
